Activity calls are given as the source filed them. No cut-off for these calls is given here.
Experiments:
[1] = Tmax in ICR mouse at 10 mg/kg, po administered via gavage measured after 0.25 to 24 hrs by UPLC/MS analysis; format: ADME, organism-based; conditions: in vivo
How it was run: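 Male ICR mice dosed orally (3, 10 or 100 mg/kg, per line) in 1% DMSO/0.5% HPMC vehicle; plasma drug levels measured.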

Cytochrome P450 3A4 = Cytochrome P450 3A4 (Homo sapiens, UniProt P08684); assay: Time-dependent inhibition of CYP3A4 in human liver microsomes at 10 uM using midazolam or testosterone as substrate preincubated up to 30 mins followed by NADPH generating system addition and measured after 10 mins; format: ADME
Sequence of Cytochrome P450 3A4 (P08684 whole entry): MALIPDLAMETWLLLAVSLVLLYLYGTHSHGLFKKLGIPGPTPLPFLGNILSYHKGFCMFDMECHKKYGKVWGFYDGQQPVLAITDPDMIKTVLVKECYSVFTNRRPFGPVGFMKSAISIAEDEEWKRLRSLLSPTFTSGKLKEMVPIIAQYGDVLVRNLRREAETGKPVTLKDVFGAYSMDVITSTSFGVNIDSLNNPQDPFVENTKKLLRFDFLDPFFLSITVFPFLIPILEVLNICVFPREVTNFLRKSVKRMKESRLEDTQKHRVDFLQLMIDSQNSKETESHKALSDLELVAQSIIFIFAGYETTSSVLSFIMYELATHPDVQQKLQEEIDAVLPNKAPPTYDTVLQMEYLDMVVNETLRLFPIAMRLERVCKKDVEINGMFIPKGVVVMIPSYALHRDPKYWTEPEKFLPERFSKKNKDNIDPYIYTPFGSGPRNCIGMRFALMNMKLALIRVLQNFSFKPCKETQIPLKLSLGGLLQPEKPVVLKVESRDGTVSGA
How it was run: (§1)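 Human liver microsomes 0.2 mg/mL, 100 mM phosphate pH 7.4, 10 μM test compound, preincubated 0, 5, 10 and 30 min at 37 °C; then NADPH plus probe cocktail (5 μM midazolam, 50 μM testosterone, 5 μM dextromethorphan, 10 μM diclofenac, 50 μM phenacetin, 50 μM S-(+)-mephenytoin) added; 10 min reaction; kobs in units of 10^-4/min.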

[2] = Half life in ICR mouse at 10 mg/kg, po administered via gavage measured after 0.25 to 24 hrs by UPLC/MS analysis; format: ADME, organism-based; conditions: in vivo
How it was run: (§2)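 Male ICR mice dosed orally in 1% DMSO/0.5% HPMC vehicle; plasma or brain drug levels used to derive Tmax, Cmax, AUC0-t, AUC0-inf and T1/2.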

Cytochrome P450 1A2 = target: T1, Cytochrome P450 1A2 (Homo sapiens, UniProt P05177); assay: Time-dependent inhibition of CYP1A2 in human liver microsomes at 10 uM using phenacetin as substrate preincubated up to 30 mins followed by NADPH generating system addition and measured after 10 mins; format: ADME; how it was run: as §1
T1 sequence (P05177 whole entry): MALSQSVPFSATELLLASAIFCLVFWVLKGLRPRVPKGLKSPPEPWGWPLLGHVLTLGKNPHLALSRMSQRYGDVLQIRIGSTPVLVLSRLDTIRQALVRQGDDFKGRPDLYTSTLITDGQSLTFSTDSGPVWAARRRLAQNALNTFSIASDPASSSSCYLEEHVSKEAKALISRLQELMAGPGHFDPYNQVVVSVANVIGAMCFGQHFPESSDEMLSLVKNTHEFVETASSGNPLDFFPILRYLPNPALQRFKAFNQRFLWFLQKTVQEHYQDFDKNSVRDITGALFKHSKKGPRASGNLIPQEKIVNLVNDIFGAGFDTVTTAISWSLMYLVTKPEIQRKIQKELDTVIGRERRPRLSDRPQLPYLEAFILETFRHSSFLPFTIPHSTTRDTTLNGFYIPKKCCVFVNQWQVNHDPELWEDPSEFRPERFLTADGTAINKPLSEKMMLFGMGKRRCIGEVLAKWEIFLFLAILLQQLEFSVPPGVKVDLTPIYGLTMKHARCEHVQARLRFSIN

[3] = AUC (0 to t) in ICR mouse at 10 mg/kg, po administered via gavage measured after 0.25 to 24 hrs by UPLC/MS analysis; format: ADME, organism-based; parameters: time 0.25-24 hr, dose 10 mg/kg, route oral; conditions: in vivo
How it was run: (§3)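 Male ICR mice were dosed orally in 1% DMSO/0.5% HPMC vehicle. Plasma (and brain, where stated) concentrations gave Tmax, Cmax, T1/2, AUC0-t and AUC0-inf.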

[4] = Cmax in ICR mouse at 10 mg/kg, po administered via gavage measured after 0.25 to 24 hrs by UPLC/MS analysis; format: ADME, organism-based; parameters: dose 10 mg/kg, route oral; conditions: in vivo; how it was run: as §2
[5] = target: T2, Bromodomain-containing protein 4 (Homo sapiens, UniProt O60885); assay: Displacement of 5-FITC labelled (+)-JQ1 from His6-tagged human BRD4 bromodomain 1 expressed in Escherichia coli BL21(DE3) )-codon plus-RIL cells incubated for 4 hrs in dark condition by fluorescence anisotropy binding assay
Cytochrome P450 2C19 = Cytochrome P450 2C19 (Homo sapiens, UniProt P33261); assay: Time-dependent inhibition of CYP2C19 in human liver microsomes at 10 uM using mephenytoin as substrate preincubated up to 30 mins followed by NADPH generating system addition and measured after 10 mins; format: ADME; how it was run: as §1
Sequence of Cytochrome P450 2C19 (P33261 whole entry): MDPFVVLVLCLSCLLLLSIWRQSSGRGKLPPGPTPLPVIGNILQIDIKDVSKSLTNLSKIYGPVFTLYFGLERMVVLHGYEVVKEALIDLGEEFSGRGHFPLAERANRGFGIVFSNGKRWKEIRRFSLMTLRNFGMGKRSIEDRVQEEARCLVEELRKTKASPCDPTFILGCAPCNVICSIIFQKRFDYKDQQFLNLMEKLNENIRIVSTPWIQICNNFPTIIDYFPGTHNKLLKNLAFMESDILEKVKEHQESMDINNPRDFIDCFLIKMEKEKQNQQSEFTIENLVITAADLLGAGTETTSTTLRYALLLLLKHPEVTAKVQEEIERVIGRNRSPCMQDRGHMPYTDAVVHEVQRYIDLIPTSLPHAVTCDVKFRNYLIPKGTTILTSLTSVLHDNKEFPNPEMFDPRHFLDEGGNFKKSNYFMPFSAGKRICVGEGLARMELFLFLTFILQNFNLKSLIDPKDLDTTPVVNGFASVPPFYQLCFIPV

[6] = AUC (0 to infinity) in ICR mouse at 10 mg/kg, po administered via gavage measured after 0.25 to 24 hrs by UPLC/MS analysis; format: ADME, organism-based; parameters: dose 10 mg/kg, route oral, time infinity; conditions: in vivo; how it was run: as §3
Cytochrome P450 2C9 = Cytochrome P450 2C9 (Homo sapiens, UniProt P11712); assay: Time-dependent inhibition of CYP2C9 in human liver microsomes at 10 uM using diclofenac as substrate preincubated up to 30 mins followed by NADPH generating system addition and measured after 10 mins; format: ADME; how it was run: as §1
Sequence of Cytochrome P450 2C9 (P11712 whole entry): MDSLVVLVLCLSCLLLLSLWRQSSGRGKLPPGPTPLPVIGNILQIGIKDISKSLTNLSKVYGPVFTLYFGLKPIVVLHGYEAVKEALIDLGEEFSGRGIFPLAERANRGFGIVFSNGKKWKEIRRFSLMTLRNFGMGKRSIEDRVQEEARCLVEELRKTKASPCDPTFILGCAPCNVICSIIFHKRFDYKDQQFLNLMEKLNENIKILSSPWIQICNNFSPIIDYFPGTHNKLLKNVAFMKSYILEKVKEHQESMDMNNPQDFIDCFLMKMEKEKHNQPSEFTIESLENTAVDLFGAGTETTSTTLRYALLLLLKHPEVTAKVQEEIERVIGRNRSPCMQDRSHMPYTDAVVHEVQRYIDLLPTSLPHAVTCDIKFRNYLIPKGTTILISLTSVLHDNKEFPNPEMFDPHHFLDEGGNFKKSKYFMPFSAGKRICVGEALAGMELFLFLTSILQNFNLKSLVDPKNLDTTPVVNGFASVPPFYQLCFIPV

Cytochrome P450 2D6 = Cytochrome P450 2D6 (Homo sapiens, UniProt P10635); assay: Time-dependent inhibition of CYP2D6 in human liver microsomes at 10 uM using dextromethorphan as substrate preincubated up to 30 mins followed by NADPH generating system addition and measured after 10 mins; format: ADME; how it was run: as §1
Sequence of Cytochrome P450 2D6 (P10635 whole entry): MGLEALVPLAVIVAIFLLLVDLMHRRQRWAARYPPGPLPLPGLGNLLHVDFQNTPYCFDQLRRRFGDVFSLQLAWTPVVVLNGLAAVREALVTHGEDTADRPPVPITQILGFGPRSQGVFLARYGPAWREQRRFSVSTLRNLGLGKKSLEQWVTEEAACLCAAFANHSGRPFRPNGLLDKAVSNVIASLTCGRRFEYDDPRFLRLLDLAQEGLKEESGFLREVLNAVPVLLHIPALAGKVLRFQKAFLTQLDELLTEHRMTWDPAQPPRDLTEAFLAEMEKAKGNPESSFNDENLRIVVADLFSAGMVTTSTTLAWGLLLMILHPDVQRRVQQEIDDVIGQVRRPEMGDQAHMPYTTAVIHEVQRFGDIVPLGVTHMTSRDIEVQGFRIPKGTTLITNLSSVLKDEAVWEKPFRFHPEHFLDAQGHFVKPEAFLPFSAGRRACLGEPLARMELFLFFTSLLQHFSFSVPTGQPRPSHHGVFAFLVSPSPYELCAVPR

MM1.S = assay: Antiproliferative activity against human MM1S cells after 72 hrs by CCK8 or SRB assay; format: functional, cell-based
How it was run: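 IC50 against MM.1S cell proliferation was taken as the mean of three independent experiments, each run in triplicate, reported with SEM.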

[7] = Metabolic stability in human liver microsomes at 1 uM preincubated for 5 mins followed by NADPH addition and measured after 5 to 30 mins by LC/MS/MS analysis; format: ADME, Microsome
How it was run: (§4)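 Liver microsomes (0.5 mg/mL) preincubated 5 min at 37 °C with 1 μM compound in 0.1 M phosphate buffer pH 7.4 containing 1 mM EDTA and 5 mM MgCl2; started with 1 mM NADPH; sampled at 0, 5, 10 and 30 min; quenched with cold acetonitrile; parent remaining quantified by LC/MS/MS.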

[8] = Metabolic stability in mouse liver microsomes at 1 uM preincubated for 5 mins followed by NADPH addition and measured after 5 to 30 mins by LC/MS/MS analysis; format: ADME, Microsome; how it was run: as §4
CYP2C19 = CYP2C19 (Homo sapiens, UniProt P33261); assay: Reversible inhibition of CYP2C19 in human liver microsomes at 10 uM using mephenytoin as substrate preincubated for 5 mins followed by NADPH generating system addition and measured after 20 mins relative to control; format: ADME; conditions: probe mephenytoin
Sequence of CYP2C19 (P33261 whole entry): as the sequence (P33261 whole entry) above
How it was run: (§5)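 Human liver microsomes 0.2 mg/mL, 100 mM phosphate pH 7.4, 10 μM test compound, probe cocktail (10 μM midazolam, 100 μM testosterone, 10 μM dextromethorphan, 20 μM diclofenac, 100 μM phenacetin, 100 μM mephenytoin); organic solvent <1%; 5 min preincubation at 37 °C, started with NADPH-generating system, 20 min reaction; metabolite formation expressed relative to PBS control.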

[9] = Half life in human liver microsomes at 1 uM preincubated for 5 mins followed by NADPH addition and measured after 5 to 30 mins by LC/MS/MS analysis; format: ADME, Microsome
[10] = Intrinsic clearance in human liver microsomes at 1 uM preincubated for 5 mins followed by NADPH addition and measured after 5 to 30 mins by LC/MS/MS analysis; format: ADME, Microsome; conditions: read-out: CLH; how it was run: as §4
[11] = Intrinsic clearance in mouse liver microsomes at 1 uM preincubated for 5 mins followed by NADPH addition and measured after 5 to 30 mins by LC/MS/MS analysis; format: ADME, Microsome; conditions: read-out: CLH; how it was run: as §4
CYP2C9 = CYP2C9 (Homo sapiens, UniProt P11712); assay: Reversible inhibition of CYP2C9 in human liver microsomes at 10 uM using diclofenac as substrate preincubated for 5 mins followed by NADPH generating system addition and measured after 20 mins relative to control; format: ADME; conditions: probe diclofenac; how it was run: as §5
Sequence of CYP2C9 (P11712 whole entry): as the sequence (P11712 whole entry) above

[12] = Half life in mouse liver microsomes at 1 uM preincubated for 5 mins followed by NADPH addition and measured after 5 to 30 mins by LC/MS/MS analysis; format: ADME, Microsome; conditions: mouse liver microsomes
CYP3A4 = CYP3A4 (Homo sapiens, UniProt P08684); assay: Reversible inhibition of CYP3A4 in human liver microsomes at 10 uM using midazolam or testosterone as substrate preincubated for 5 mins followed by NADPH addition and measured after 20 mins relative to control; format: ADME; conditions: probe midazolam or testosterone; how it was run: as §5
Sequence of CYP3A4 (P08684 whole entry): as the sequence (P08684 whole entry) above

CYP1A2 = CYP1A2 (Homo sapiens, UniProt P05177); assay: Reversible inhibition of CYP1A2 in human liver microsomes at 10 uM using phenacetin as substrate preincubated for 5 mins followed by NADPH generating system addition and measured after 20 mins relative to control; format: ADME; conditions: probe phenacetin; how it was run: as §5
[13] = target: T2, Bromodomain-containing protein 4; assay: Inhibition of BRD4 bromodomain 1 (unknown origin)
How it was run: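 BRD4 BD1 (His6-tagged, E. coli BL21(DE3)-expressed, Ni-NTA purified) at 10 nM with 5 nM FITC-labelled (+)-JQ1 tracer; 50 mM HEPES pH 7.4, 150 mM NaCl, 0.5 mM CHAPS, DMSO 2‰ final; graded inhibitor; 4 h dark equilibration at room temperature; fluorescence anisotropy read (ex 485/em 530 nm). IC50 from two independent experiments in duplicate, mean ± SEM.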

[14] = target: Histone acetyltransferase p300 (Homo sapiens) (UniProt Q09472); assay: Inhibition of EP300 (unknown origin) at 1 uM
How it was run: (§6)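 Bromodomain binding panel (32 bromodomains) screened at 1 μM; primary binding read-out reported as percent of control, lower values meaning stronger binding.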

[15] = target: Bromodomain-containing protein 2 (Homo sapiens) (UniProt P25440); assay: Inhibition of BRD2 bromodomain 1 (unknown origin)
Sequence of Bromodomain-containing protein 2 (Homo sapiens) (P25440 whole entry, looked up): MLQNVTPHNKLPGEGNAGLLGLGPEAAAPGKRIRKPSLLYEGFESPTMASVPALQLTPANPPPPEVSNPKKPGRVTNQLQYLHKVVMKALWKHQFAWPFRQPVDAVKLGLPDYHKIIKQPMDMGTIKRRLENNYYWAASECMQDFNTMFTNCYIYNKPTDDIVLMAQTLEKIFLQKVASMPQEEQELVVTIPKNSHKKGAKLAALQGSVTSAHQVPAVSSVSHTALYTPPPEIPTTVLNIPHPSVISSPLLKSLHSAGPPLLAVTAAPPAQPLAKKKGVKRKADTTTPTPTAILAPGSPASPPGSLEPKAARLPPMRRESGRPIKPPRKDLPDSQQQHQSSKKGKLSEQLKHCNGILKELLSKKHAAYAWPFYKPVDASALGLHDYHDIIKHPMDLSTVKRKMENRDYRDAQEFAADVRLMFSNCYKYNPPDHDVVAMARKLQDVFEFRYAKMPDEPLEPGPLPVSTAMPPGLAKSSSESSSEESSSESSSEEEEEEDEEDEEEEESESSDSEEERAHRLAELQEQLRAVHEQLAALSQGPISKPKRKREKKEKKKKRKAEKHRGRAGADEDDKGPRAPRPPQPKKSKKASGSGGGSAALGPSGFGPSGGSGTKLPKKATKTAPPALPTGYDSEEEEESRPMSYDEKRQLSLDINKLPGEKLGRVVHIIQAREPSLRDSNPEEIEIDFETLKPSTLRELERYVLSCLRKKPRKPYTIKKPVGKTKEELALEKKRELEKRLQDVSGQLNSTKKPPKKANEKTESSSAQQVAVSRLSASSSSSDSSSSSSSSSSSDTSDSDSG

[16] = target: T2, Bromodomain-containing protein 4; assay: Inhibition of BRD4 bromodomain 2 (unknown origin)
[17] = target: Bromodomain-containing protein 2 (Homo sapiens) (UniProt P25440); assay: Inhibition of BRD2 bromodomain 2 (unknown origin); how it was run: as §6

Tmax [1] | TDI (Cytochrome P450 3A4) | half-life [2] | TDI (Cytochrome P450 1A2) | AUC(0-t) [3] | Cmax [4] | IC50 [5] | TDI (Cytochrome P450 2C19) | AUC(0-inf) [6] | TDI (Cytochrome P450 2C9) | TDI (Cytochrome P450 2D6) | IC50 (MM1.S) | Stability [7] | Stability [8] | inhibition at 20 min, 10 µM (CYP2C9) | Structure (SMILES) | other results
0.3 h | Not Active | 1.5 h | Not Active | 161 ng·h/mL | 163 ng/mL | 8.6 nM | Not Active | 164 ng·h/mL | Not Active | Not Active | 6.7 nM | Stable | Stable | – | Cc1ccc(-n2cnnc2-c2ccc3c(c2)N(C2CC2)C(C)C(=O)N3C)cc1 (centres undefined) | –
0.3 h | 19 ×10⁻⁴ /min | 1.7 h | 41 ×10⁻⁴ /min | 2740 ng·h/mL | 1230 ng/mL | 9.4 nM | Not Active | 2760 ng·h/mL | 19 ×10⁻⁴ /min | 14 ×10⁻⁴ /min | 8 nM | – | – | 6% | Cc1ccc(-n2nc(C(=O)N3CCN(C)CC3)nc2-c2ccc3c(c2)N(C2CC2)C(C)C(=O)N3C)cc1 (centres undefined) | inhibition at 20 min, 10 µM (CYP2C19): 17%; half-life at 1 µM [9]: 1.03 h; microsomal CLint at 1 µM [10]: 22 µL/min/mg; microsomal CLint at 1 µM [11]: 13 µL/min/mg; half-life at 1 µM [12]: 1.78 h; inhibition at 20 min, 10 µM (CYP3A4): 12%; inhibition at 20 min, 10 µM (CYP1A2): 2%
– | Not Active | – | Not Active | – | – | 5.2 nM | Not Active | – | Not Active | Not Active | 3.9 nM | Stable | Stable | > 50% | Cc1ccc(-n2c(C)nnc2-c2ccc3c(c2)N(C2CCCC2)[C@H](C)C(=O)N3C)cc1 | inhibition [13]: Active; inhibition [14]: inactive; inhibition activity call (active/inactive) [15]: Active; inhibition [16]: Active; inhibition [17]: Active
